The values below come from ChEMBL document CHEMBL1157559, “Synthesis and biological evaluation of novel pyrazolyl-2,4-thiazolidinediones as anti-inflammatory and neuroprotective agents” (Bioorg Med Chem, 2010).

Series [1] deals with Rattus norvegicus. As to the kind of experiment: Gastrointestinal toxicity in Wistar albino rat assessed as hyperemia at 100 mg/kg/day, po administered twice daily for 3 days. Format: organism-based. More on the design: route oral. To be noted: in vivo, 72 h. The method, boiled down: (§1)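 Male rats 180–200 g, groups of five, fasted 12 h with water available. Compounds given orally as two equal doses at 0 and 12 h, 100 mg/kg per day, for three successive days; vehicle control 1% gum acacia. Rats killed 6 h after last dose. Stomach opened along greater curvature, washed with cold saline and inspected under 3× lens for hyperemia, hemorrhage, erosions or ulcers.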

The target in series [2] is T1, Prostaglandin G/H synthase 1 (Ovis aries) (UniProt P05979).
T1 sequence (whole entry): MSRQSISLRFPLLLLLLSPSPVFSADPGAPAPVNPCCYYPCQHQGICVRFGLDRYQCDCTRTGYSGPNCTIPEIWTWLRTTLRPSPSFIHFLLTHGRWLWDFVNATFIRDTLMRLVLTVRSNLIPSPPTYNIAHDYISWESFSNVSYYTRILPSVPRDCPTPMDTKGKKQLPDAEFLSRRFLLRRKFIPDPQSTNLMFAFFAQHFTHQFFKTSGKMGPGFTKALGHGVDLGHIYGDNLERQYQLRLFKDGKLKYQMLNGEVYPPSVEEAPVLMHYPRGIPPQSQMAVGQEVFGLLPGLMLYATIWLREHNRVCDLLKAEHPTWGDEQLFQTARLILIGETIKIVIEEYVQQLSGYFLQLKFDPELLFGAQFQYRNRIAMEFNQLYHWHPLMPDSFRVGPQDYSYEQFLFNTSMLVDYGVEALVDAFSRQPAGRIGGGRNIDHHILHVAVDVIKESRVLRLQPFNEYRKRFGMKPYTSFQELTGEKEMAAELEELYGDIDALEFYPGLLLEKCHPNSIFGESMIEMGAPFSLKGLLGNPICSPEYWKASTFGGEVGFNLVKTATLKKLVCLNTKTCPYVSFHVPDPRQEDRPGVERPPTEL
As to the kind of experiment: Inhibition of ovine COX1 at 10 uM. The method, boiled down:
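Kit assay with ovine COX-1, run per manufacturer's protocol. Read-out was percent inhibition of prostaglandin production, with compound at 10 µM and three experiments.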

Series [3] in a line: Acute toxicity in po dosed Swiss albino mouse after 24 hrs. Format: organism-based. To be noted: in vivo, read-out: ALD50. Summed up: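 Four groups of five Swiss albino mice (20–30 g), fasted 24 h beforehand, given compounds orally at graded doses of 0–300 mg/kg. Mortality recorded at each dose level after 24 h to estimate the acute lethal dose (ALD50).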
Series [4] deals with Rattus norvegicus. The experiment in a line: Antiinflammatory activity in Wistar albino rat acute inflammatory model assessed as inhibition of formalin-induced paw edema at 20 mg/kg, po administered 1 hr before formalin challenge measured after 3 hrs by plethysmometer relative to control. It counts as functional. More on the design: scale not given: the % may be the effect or the level left. Summed up: (§2)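 Male Wistar rats, 180–200 g, groups of five. Test compound 20 mg/kg po; 1 h later 0.1 mL 2% formalin injected subplantar into left hind paw under light ether anesthesia. Paw volume by water plethysmometer at 0 and 1, 2, 3, 4 h after formalin. % inhibition = (Vt−V0)control minus (Vt−V0)treated, divided by (Vt−V0)control ×100. Mean ± SEM, ANOVA with Student–Newman–Keuls.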

Series [5] has as its system Rattus norvegicus. The experiment in a line: Antiinflammatory activity in Wistar albino rat acute inflammatory model assessed as inhibition of formalin-induced paw edema at 20 mg/kg, po administered 1 hr before formalin challenge measured after 4 hrs by plethysmometer relative to control. It counts as functional. Further details: scale not given: the % may be the effect or the level left. The method, boiled down:
as §2

For series [6], the target named is T2, Prostaglandin G/H synthase 2 (Homo sapiens) (UniProt P35354).
T2 sequence (whole entry): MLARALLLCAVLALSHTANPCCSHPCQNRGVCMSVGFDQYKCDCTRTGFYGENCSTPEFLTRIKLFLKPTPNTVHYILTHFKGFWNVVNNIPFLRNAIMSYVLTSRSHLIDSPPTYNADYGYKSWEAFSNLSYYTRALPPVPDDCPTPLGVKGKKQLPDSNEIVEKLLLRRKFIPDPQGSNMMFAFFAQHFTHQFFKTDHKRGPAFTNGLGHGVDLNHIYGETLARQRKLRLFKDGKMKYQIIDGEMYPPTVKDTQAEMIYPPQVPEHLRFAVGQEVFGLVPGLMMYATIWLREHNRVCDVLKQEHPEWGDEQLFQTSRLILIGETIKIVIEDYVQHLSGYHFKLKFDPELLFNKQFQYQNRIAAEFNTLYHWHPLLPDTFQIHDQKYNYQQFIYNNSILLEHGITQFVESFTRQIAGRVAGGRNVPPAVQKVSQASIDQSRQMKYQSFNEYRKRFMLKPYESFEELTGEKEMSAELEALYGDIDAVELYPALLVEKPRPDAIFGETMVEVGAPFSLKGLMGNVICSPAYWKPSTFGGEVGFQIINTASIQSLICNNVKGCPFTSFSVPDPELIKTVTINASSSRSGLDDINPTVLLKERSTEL
As to conditions: at 10 µM.

The subject of series [7] is THP-1. As to the kind of experiment: Cytotoxicity against LPS and IFN-gamma-stimulated human THP1 cells after 24 hrs. It counts as functional, cell-based. As to conditions: THP-1, 24 h. Summed up: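 THP-1 cells, 24-well, in DMEM-F12 with 5% FBS. Compound or DMSO added 15 min before LPS 0.5 µg/mL plus IFN-γ 150 U/mL. After 24 h, LDH release (fraction of Triton-lysed value, OD 490) and MTT were read. EC50 taken from curves of at least three independent experiments; the lower of the two assay values was reported.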

Series [8] has as its system Rattus norvegicus. As to the kind of experiment: Antiinflammatory activity in Wistar albino rat acute inflammatory model assessed as inhibition of formalin-induced paw edema at 20 mg/kg, po administered 1 hr before formalin challenge measured after 1 hr by plethysmometer relative to control. More on the design: scale not given: the % may be the effect or the level left. It counts as functional. Summed up:
as §2

Series [9] has as its system Rattus norvegicus. The experiment in a line: Antiinflammatory activity in Wistar albino rat acute inflammatory model assessed as inhibition of formalin-induced paw edema at 20 mg/kg, po administered 1 hr before formalin challenge measured after 2 hrs by plethysmometer relative to control. More on the design: scale not given: the % may be the effect or the level left. It counts as functional. The method, boiled down: as §2

Series [10] deals with THP-1. The experiment in a line: Inhibition of MCP1 release in human THP1 cells after 24 hrs by ELISA. Format: functional, cell-based. The method, boiled down:
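THP-1 cells pretreated 15 min with compound, then stimulated with LPS 0.5 µg/mL plus IFN-γ 150 U/mL. After 24 h, MCP-1 (ng/mL) measured in cell-free medium by ELISA.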

The subject of series [11] is Rattus norvegicus. As to the kind of experiment: Antiinflammatory activity in Wistar albino rat sub-acute inflammatory model assessed as inhibition of formalin-induced paw edema at 20 mg/kg, po administered daily for 7 days by plethysmometer relative to control. Format: functional. To be noted: 168 h. The method, boiled down:
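Rats dosed orally at 20 mg/kg daily for 7 consecutive days. 0.1 mL 2% formalin given subplantar in left hind paw under light ether 1 h after the first oral dose, with a second injection on day 3. Paw edema weight (g) measured on day 8. % inhibition = (control − treated)/control ×100. Groups of five.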

Series [12] has as its system SH-SY5Y. As to the kind of experiment: Neuroprotective activity in human SH-SY5Y cells assessed as inhibition of LPS, IFN-gamma-stimulated THP1 cellular supernatant-induced cytotoxicity after 72 hrs by LDH assay. It counts as functional, cell-based. The method, boiled down:
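SH-SY5Y cells plated 24 h, then medium replaced with supernatant from THP-1 cells stimulated with LPS + IFN-γ for 48 h. Compound added directly to the SH-SY5Y cells at the time of transfer. Cell death measured by LDH release after 72 h; 4–6 independent experiments.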

The subject of series [13] is Rattus norvegicus. The experiment in a line: Antiinflammatory activity in po dosed Wistar albino rat acute inflammatory model assessed as inhibition of formalin-induced paw edema administered 1 hr before formalin challenge measured after 3 hrs by plethysmometer. Format: functional. The method, boiled down: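 Rats dosed orally at 5, 10, 20, 40 and 50 mg/kg body weight. Edema volume inhibition measured 3 h after subplantar formalin (2%, 0.1 mL), and ED50 determined from these doses.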

Series [14] has as its system Rattus norvegicus. The experiment in a line: Gastrointestinal toxicity in Wistar albino rat assessed as ulceration at 100 mg/kg/day, po administered twice daily for 3 days. More on the design: route oral. It counts as organism-based. As to conditions: in vivo, 72 h. Summed up: as §1
In series [15] the test system is Rattus norvegicus. As to the kind of experiment: Antiinflammatory activity in Wistar albino rat sub-acute inflammatory model assessed as inhibition of turpentine oil-induced granuloma pouch exudate volume at 20 mg/kg, po 1 hr before turpentine oil challenge for 7 days assessed measured on day 8. Format: functional. The method, boiled down:
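Male rats 120–150 g, five per group. Subcutaneous dorsal pouch made under ether with 2 mL air, then 0.5 mL turpentine oil injected. Compound 20 mg/kg po 1 h before turpentine, then daily for seven days. On day 8 exudate drawn by syringe under anesthesia and volume measured. % inhibition = (Vcontrol − Vtreated)/Vcontrol ×100.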

For series [16], the system named is SH-SY5Y. As to the kind of experiment: Neuroprotective activity in human SH-SY5Y cells assessed as inhibition of H2O2-induced cytotoxicity after 72 hrs by LDH assay. Format: functional, cell-based. The method, boiled down:
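SH-SY5Y cells plated in DMEM-F12 with 5% FBS. After 24 h, medium replaced with medium containing H2O2 (500 µM in methods, 250 µM in figure legend), and compound added directly at that time. Cell death measured by LDH release 72 h later.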

The subject of series [17] is SH-SY5Y. The experiment in a line: Antineurotoxicity in human SH-SY5Y cells assessed as inhibition human THP1 cell supernatant-induced cytotoxicity compound pretreated 24 to 48 hrs to THP1 cells measured after 72 hrs of supernatant addition. Format: functional, cell-based. Summed up: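 THP-1 cells in DMEM-F12 with 5% FBS, pretreated 15 min with compound or DMSO, then stimulated with LPS 0.5 µg/mL plus IFN-γ 150 U/mL for 24 or 48 h. Cell-free supernatant transferred to SH-SY5Y cells plated 24 h earlier. After 72 h, viability by LDH release and MTT. IC50 from curves of at least three independent experiments.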

Calls of active or inactive are those of the source. The rule behind the calls is not given here. Where only a bound is given, the exact number is not on record here.

As to `C=CCN1C(=O)S/C(=C\c2cn(-c3ccccc3)nc2-c2ccc(Cl)cc2)C1=O`, the Activity entry in the series on Rattus norvegicus [1] is reported as “Non-toxic”; with Rattus norvegicus [4], 72%; in the series on Rattus norvegicus [5] it was 66%; in the series with Rattus norvegicus [8], 53%; with Rattus norvegicus [9], 63%; with Rattus norvegicus [14], 0%. Moreover, the figures for the inhibition in [2] and in series [6] were 26.5% and 13.6%, respectively. In addition, the LD50 at 24 h in series [3] is greater than 300 mg/kg. Besides, in the series on THP-1 [7], the EC50 worked out at 120 µM. Further, the inhibition result with THP-1 [10], in the series on SH-SY5Y [12] and in the series with SH-SY5Y [16] was “inactive” each time. The figures for the inhibition in vivo at 20 mg/kg in the series with Rattus norvegicus [11] and in the series with Rattus norvegicus [15] were 47% and 50%, respectively. In addition, in the series on Rattus norvegicus [13], the ED50 came to 15.4 mg/kg. In addition, the IC50 in the series with SH-SY5Y [17] was determined as 10 µM.
